These results are taken from ChEMBL document CHEMBL1124408, “3-aminopyridazine derivatives with atypical antidepressant, serotonergic, and dopaminergic activities” (J Med Chem, 1989).

Data set [1] concerns Mus musculus. As to the kind of experiment: Serotonergic activity was determined by measuring the potentiation of 5-hydroxytryptophan in mice upon ip administration. Type of data set: functional. The gist of the method:
(§1)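 Drug was injected ip in distilled water/gum tragacanth to female CD1 mice (18-22 g) at multiple doses (7-20 mice/dose), 30 min before a threshold dose of L-5-HTP (200 mg/kg ip). Mice were held singly in small cages, and tremor was scored all-or-none over the 20 min after L-5-HTP.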

Data set [2] has as its system Mus musculus. As to the kind of experiment: Ability to modify turning behavior of mice after intraperitoneal administration. Type of data set: functional. The conditions noted are these: ip, read-out: MED. The gist of the method:
(§2)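 Female CD1 mice (25-30 g) were lesioned by stereotaxic injection of 6-OHDA (10 μg in 1 μL saline with 1 mg/mL ascorbic acid) into the right striatum under pentobarbitone (60 mg/kg ip). Seven days later, drug in distilled water/gum tragacanth was given ip at multiple doses (7-20 mice/dose). Ipsilateral turns were counted for 2 min starting 30 min post-dose.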

Data set [3] concerns Mus musculus. As to the kind of experiment: Compound was tested for antidepressant activity against reserpine induced ptosis in mice after intraperitoneal administration.; value ranges from 24-55. Format: functional. The note with it: ip. The gist of the method: (§3)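 Female CD1 mice (18-22 g) received the drug in distilled water/gum tragacanth ip at multiple doses (7-20 mice/dose), given together with reserpine (2 mg/kg iv). One hour later, palpebral ptosis (half or more of the lid closed) was scored all-or-none. Screening dose was at most 50% of the seizure threshold dose.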

Data set [4] can be described thus: (§4) Acute toxicity in mice after intraperitoneal administration. The conditions noted are these: mouse, in vivo, ip, LD50.
The test system of data set [5] is Mus musculus. As to the kind of experiment: Compound was tested for antidepressant activity against reserpine induced ptosis in mice after intraperitoneal administration.; value ranges from 27-31. Type of data set: functional. The conditions noted are these: ip. In short, it runs like this:
as §3

In data set [6] the test system is Mus musculus. As to the kind of experiment: Compound was tested for antidepressant activity against reserpine induced ptosis in mice after intraperitoneal administration.; value ranges from 14-18. Format: functional. The conditions noted are these: ip. In short, it runs like this:
as §3

The test system of data set [7] is Mus musculus. As to the kind of experiment: Serotonergic activity by measuring the potentiation of 5-hydroxy tryptophan in mice upon ip administration; value ranges from 19-31. Format: functional. In short, it runs like this: as §1
Data set [8] deals with Mus musculus. As to the kind of experiment: Compound was tested for antidepressant activity against reserpine induced ptosis in mice after intraperitoneal administration.; value ranges from 4-7. Type of data set: functional. The conditions noted are these: ip. In short, it runs like this: as §3
In data set [9] the test system is Mus musculus. The description is as §4. The conditions noted are these: in vivo, ip.
Data set [10] concerns Mus musculus. As to the kind of experiment: Serotonergic activity by measuring the potentiation of 5-hydroxy tryptophan in mice upon ip administration; value ranges from 17-20. Type of data set: functional. In short, it runs like this:
as §1

Data set [11] has as its system Mus musculus. As to the kind of experiment: Compound was tested for antidepressant activity against reserpine induced ptosis in mice after intraperitoneal administration.; value ranges from 16-20. Format: functional. The conditions noted are these: ip. The gist of the method:
as §3

Data set [12] relates to Mus musculus. As to the kind of experiment: Compound was tested for antidepressant activity against reserpine induced ptosis in mice after intraperitoneal administration.; value ranges from 5-9. Type of data set: functional. The note with it: ip. The gist of the method: as §3
Data set [13] relates to Mus musculus. As to the kind of experiment: Compound was tested for antidepressant activity against reserpine induced ptosis in mice after intraperitoneal administration.; value ranges from 0.13-0.22. Type of data set: functional. The note with it: ip. The gist of the method: as §3
For data set [14], the system named is Mus musculus. As to the kind of experiment: Ability to modify turning behavior of mice after intraperitoneal administration. Type of data set: functional. The note with it: ip, read-out: MED. In short, it runs like this:
as §2

Data set [15] deals with Mus musculus. As to the kind of experiment: Serotonergic activity by measuring the potentiation of 5-hydroxy tryptophan in mice upon ip administration; value ranges from 1.9-11.7. Type of data set: functional. In short, it runs like this: as §1
Data set [16] deals with Mus musculus. As to the kind of experiment: Compound was tested for antidepressant activity against reserpine induced ptosis in mice after intraperitoneal administration.; value ranges from 1.9-10.7. Format: functional. The note with it: ip. The gist of the method:
as §3

The subject of data set [17] is Mus musculus. As to the kind of experiment: Compound was tested for antidepressant activity against reserpine induced ptosis in mice after intraperitoneal administration.; value ranges from 2.2-2.4. Format: functional. The conditions noted are these: ip. The gist of the method:
as §3

Regarding `CNCCNc1nnc(-c2ccccc2)cc1C`, the ED50 in the data set with Mus musculus [1] was no less than 30 mg/kg; in the data set on Mus musculus [3], 36 mg/kg. In the data set on Mus musculus [2], the minimal effective dose is 2 mg/kg. For the same compound, the LD50 in data set [4] was greater than 200 mg/kg.

As for `Cc1cc(-c2ccccc2)nnc1NCCN(C)C`, the ED50 is greater than 30 mg/kg with Mus musculus [1] and 29 mg/kg in the data set on Mus musculus [5]. Also, in the data set with Mus musculus [2], the minimal effective dose stood at 10 mg/kg. The same compound yielded an LD50 in data set [4] of 118 mg/kg.

Take `Cc1cc(-c2ccccc2)nnc1NCCN`: the ED50 with Mus musculus [1] was greater than 30 mg/kg; with Mus musculus [6] it was 16 mg/kg. Further, the minimal effective dose with Mus musculus [2] was determined as 0.5 mg/kg. Besides, in [4], the LD50 worked out at 300 mg/kg.

As for `Cc1cc(-c2ccccc2)nnc1NCCN1CCOCC1.Cl`, the ED50 was 24 mg/kg with Mus musculus [7] and 5 mg/kg in the data set with Mus musculus [8]. Further, the LD50 in the data set with Mus musculus [9] amounted to 63 mg/kg.

With `Br.Br.Cc1cc(-c2ccccc2O)nnc1NCCN1CCOCC1`, the values for the ED50 in the data set with Mus musculus [10] and in the data set with Mus musculus [11] were 17 mg/kg and 16 mg/kg, respectively. Moreover, in the data set with Mus musculus [2], the minimal effective dose amounted to 0.1 mg/kg. The same compound yielded a 50% lethal dose (LD50) in data set [4] greater than 200 mg/kg.

With `COc1cccc(-c2cc(C)c(NCCN3CCOCC3)nn2)c1`, the figures for the ED50 in the data set on Mus musculus [1] and with Mus musculus [12] were greater than 5 mg/kg and 6 mg/kg, respectively. Moreover, the minimal effective dose in the data set with Mus musculus [2] turned out to be 0.5 mg/kg. The same compound showed an LD50 in [4] of 18 mg/kg.

For the compound `CN1Cc2c(N)cccc2C(c2ccccc2)C1` (stereo not drawn) [NOMIFENSINE], the results for the ED50 with Mus musculus [13] and in the data set on Mus musculus [1] were 0.17 mg/kg and greater than 30 mg/kg, respectively. Besides, in the data set on Mus musculus [14], the minimal effective dose is 5 mg/kg.

As to `Cc1cc(-c2ccc(F)cc2)nnc1NCCN1CCOCC1`, the minimal effective dose with Mus musculus [2] amounted to 2 mg/kg. The ED50 amounted to 4.7 mg/kg in the data set with Mus musculus [15] and 4.5 mg/kg in the data set on Mus musculus [16]. Further, the LD50 in data set [4] came to 45 mg/kg.

Consider `CN(C)CCCN1c2ccccc2CCc2ccccc21` [IMIPRAMINE], for which the ED50 with Mus musculus [1] was greater than 30 mg/kg; with Mus musculus [17] it was 2.3 mg/kg. The minimal effective dose with Mus musculus [2] was greater than 20 mg/kg.

One may read the ED50 as the midpoint of the dose-response relation. As a reminder, the LD50 is the dose expected to kill half of the subjects tested. A lower LD50 goes with a more toxic substance.
